Data from ChEMBL document CHEMBL1158683, “Cytotoxic sesquiterpenoids from Ratibida columnifera” (1999).
≈ marks a conversion by molar mass, not a printed value. Calls of active or inactive are those of the source. The rule behind the calls is not given here.

Legend:
[1] = test system: KB; test: Cytotoxicity against human KB cells; type: functional; conditions: read-out: ED50 (the source's name)
[2] = test system: ASK; test: Cytotoxicity against human ASK cells at 20 ug/mL; type: functional, cell-based
[3] = test system: ZR-75-1; test: Cytotoxicity against hormone-dependent human ZR751 cells; type: functional; conditions: read-out: ED50 (the source's name)
[4] = test system: Lu1; test: Cytotoxicity against human Lu1 cells; type: functional; conditions: read-out: ED50 (the source's name)
[5] = Cytotoxicity against human multidrug-resistant KBV1 cells in absence of vinblastine; type: functional; conditions: KB-V1, read-out: ED50 (the source's name)
[6] = test system: LNCaP; test: Cytotoxicity against hormone-dependent human LNCaP cells; type: functional; conditions: read-out: ED50 (the source's name)
[7] = test system: Col2; test: Cytotoxicity against human Col2 cells; type: functional; conditions: read-out: ED50 (the source's name)
[8] = Cytotoxicity against human multidrug-resistant KB-V1+ cells in presence of vinblastine; type: functional; conditions: read-out: ED50 (the source's name)
[9] = Cytotoxicity against human BC1 cells; type: functional; conditions: read-out: ED50 (the source's name)
[10] = Cytotoxicity against human U373 cells; type: functional, U-373MG ATCC; conditions: U373 MG, read-out: ED50 (the source's name)
[11] = test system: HT; test: Cytotoxicity against human HT cells; type: functional; conditions: read-out: ED50 (the source's name)
[12] = Cytotoxicity against human Mel2 cells; type: functional; conditions: read-out: ED50 (the source's name)
[13] = test system: A-431; test: Cytotoxicity against human A431 cells; type: functional; conditions: read-out: ED50 (the source's name)
[14] = test system: Nucleic Acid; test: Binding affinity to DNA assessed as DNA intercalation; type: nucleic-acid assay
[15] = Inhibition of tubulin polymerization at 10 to 100 uM
[16] = test system: M109; test: Antitumor activity against mouse M109 cells xenografted CDF1 mouse model at 24 mg/kg, ip for 5 days; type: functional; conditions: route intraperitoneal
Outline: (§1)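 A 2% w/v brei of M109 murine lung carcinoma was prepared in RPMI from harvested solid tumors. Female CDF1 mice (six per group) were implanted ip with 0.5 mL. Compound was given ip daily for 5 days, beginning 1 day after implantation. The endpoint was lifespan, expressed as %T/C (treated over control lifespan × 100%).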

[17] = test system: A2780; test: Induction of apoptosis in human p53 […] at 15 uM after 24 hrs by TdT assay; type: functional; conditions: in the assay text read “A2780R” for “A2780S”
Outline: (§2)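 A2780S (p53 wild-type) and A2780R (p53 mutant) ovarian carcinoma cells were exposed for 24 h at 0–30 µM. Cells (10^6) were trypsinized and fixed in 1% methanol-free formaldehyde/PBS for 15 min on ice. They were washed twice with PBS and fixed in 80% EtOH at −20 °C for 16 h. A TdT assay (APO-Direct kit, minor modifications) then scored % apoptotic cells.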

[18] = test system: A2780R; test: Induction of apoptosis in human p53 mutant A2780R at 1.5 uM after 24 hrs by TdT assay
[19] = test system: A2780; test: Induction of apoptosis in human p53 mutant A2780R at 7.5 uM after 24 hrs by TdT assay
[20] = test system: A2780; test: Induction of apoptosis in human p53 wild type A2780S at 30 uM after 24 hrs by TdT assay; type: functional; outline: as §2
[21] = test system: A2780; test: Induction of apoptosis in human p53 wild type A2780S at 15 uM after 24 hrs by TdT assay; type: functional; outline: as §2
[22] = molecular target: T1, DNA topoisomerase 1 (Homo sapiens) (UniProt P11387); test: Inhibition of topoisomerase 1 at 10 to 100 uM
T1 sequence (whole entry): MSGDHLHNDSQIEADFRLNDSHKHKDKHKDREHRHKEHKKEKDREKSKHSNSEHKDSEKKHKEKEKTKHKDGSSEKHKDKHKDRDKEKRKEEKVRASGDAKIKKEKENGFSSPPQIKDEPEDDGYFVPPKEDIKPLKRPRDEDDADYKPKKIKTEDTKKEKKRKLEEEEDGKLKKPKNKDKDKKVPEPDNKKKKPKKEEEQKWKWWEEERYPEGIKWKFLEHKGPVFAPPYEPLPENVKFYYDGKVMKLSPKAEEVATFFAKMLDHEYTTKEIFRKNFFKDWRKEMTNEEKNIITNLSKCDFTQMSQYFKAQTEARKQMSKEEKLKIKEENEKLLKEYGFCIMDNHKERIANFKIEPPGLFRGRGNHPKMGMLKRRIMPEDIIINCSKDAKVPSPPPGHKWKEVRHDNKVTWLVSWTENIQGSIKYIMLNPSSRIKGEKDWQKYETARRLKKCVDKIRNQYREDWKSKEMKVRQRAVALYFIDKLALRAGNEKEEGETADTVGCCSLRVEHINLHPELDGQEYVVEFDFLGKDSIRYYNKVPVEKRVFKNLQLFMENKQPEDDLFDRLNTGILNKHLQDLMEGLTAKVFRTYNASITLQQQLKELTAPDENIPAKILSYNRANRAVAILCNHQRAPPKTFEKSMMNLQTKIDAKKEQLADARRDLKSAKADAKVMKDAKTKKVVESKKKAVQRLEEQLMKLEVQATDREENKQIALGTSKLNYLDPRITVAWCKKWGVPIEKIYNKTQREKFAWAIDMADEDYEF

[23] = test system: A2780; test: Induction of apoptosis in human p53 wild type A2780S at 1.5 uM after 24 hrs by TdT assay; type: functional; outline: as §2
[24] = test system: M109; test: Antitumor activity against mouse M109 cells xenografted CDF1 mouse model at 8 mg/kg, ip for 5 days; type: functional; conditions: route intraperitoneal; outline: as §1
[25] = test system: A2780; test: Induction of apoptosis in human p53 wild type A2780S at 0.15 uM after 24 hrs by TdT assay; type: functional; outline: as §2
[26] = Inhibition of topoisomerase 2 at 10 to 100 uM
[27] = test system: A2780; test: Induction of apoptosis in human p53 […] at 30 uM after 24 hrs by TdT assay; type: functional; conditions: in the assay text read “A2780R” for “A2780S”; outline: as §2
[28] = test system: A2780; test: Induction of apoptosis in human p53 mutant A2780R at 0.15 uM after 24 hrs by TdT assay
[29] = test system: A2780; test: Induction of apoptosis in human p53 wild type A2780S at 7.5 uM after 24 hrs by TdT assay; type: functional; outline: as §2

Compound | EC50 [1] [µg/mL] | Activity [2] | EC50 [3] [µg/mL] | EC50 [4] [µg/mL] | EC50 [5] [µg/mL] | EC50 [6] [µg/mL] | EC50 [7] [µg/mL] | EC50 [8] [µg/mL] | EC50 [9] [µg/mL] | EC50 [10] [µg/mL] | EC50 [11] [µg/mL] | also measured
C=C1C(=O)O[C@@H]2[C@@H]1[C@@H](O)C[C@H](C)[C@@](O)(C(=O)/C=C/C)[C@H]2OC(=O)/C(C)=C\C | 1.4 (≈ 3.7 µM) | inactive | 1.4 (≈ 3.7 µM) | 2.3 (≈ 6.08 µM) | 3 (≈ 7.93 µM) | 0.4 (≈ 1.06 µM) | 5.7 (≈ 15.1 µM) | 1.7 | 4.2 (≈ 11.1 µM) | – | – | –
C=C1C(=O)O[C@@H]2[C@@H]1CC(=O)[C@H](C)[C@@](O)(C(=O)/C=C/C)[C@H]2OC(=O)C(C)CC (stereo partly drawn) | 1.1 (≈ 2.91 µM) | inactive | – | 2.3 (≈ 6.08 µM) | 2 (≈ 5.29 µM) | 0.4 (≈ 1.06 µM) | 1.2 (≈ 3.17 µM) | 1.1 | 0.5 (≈ 1.32 µM) | – | – | –
C=C1C(=O)O[C@@H]2[C@@H]1CC[C@H](C)[C@@](O)(C(=O)/C=C/C)[C@H]2OC(=O)/C(C)=C\C | 0.4 (≈ 1.1 µM) | inactive | 1.4 (≈ 3.86 µM) | 0.4 (≈ 1.1 µM) | 1.6 (≈ 4.41 µM) | 1 (≈ 2.76 µM) | 0.9 (≈ 2.48 µM) | 0.3 | 0.8 (≈ 2.21 µM) | 0.2 (≈ 0.552 µM) | 0.4 (≈ 1.1 µM) | –
C=C1C(=O)O[C@@H]2[C@@H]1[C@H]1O[C@H]1[C@H](C)[C@@](O)(C(=O)/C=C/C)[C@H]2OC(=O)/C(C)=C\C | 0.3 (≈ 0.797 µM) | inactive | – | 0.5 (≈ 1.33 µM) | 0.2 (≈ 0.531 µM) | – | 0.8 (≈ 2.13 µM) | 0.9 | 0.3 (≈ 0.797 µM) | 0.2 (≈ 0.531 µM) | 0.16 (≈ 0.425 µM) | –
C=C1C(=O)O[C@@H]2[C@@H]1C[C@@H](O)[C@H](C)[C@@](O)(C(=O)CC(C)O)[C@H]2OC(=O)C(C)CC (stereo partly drawn) | 12.7 (≈ 31.9 µM) | inactive | – | 16.8 (≈ 42.2 µM) | > 20 | 8.1 (≈ 20.3 µM) | 8.7 (≈ 21.8 µM) | > 20 | 9 (≈ 22.6 µM) | – | – | –
COc1c(O)cc2oc(-c3ccc(O)cc3)cc(=O)c2c1O [HISPIDULIN] | 18.8 (≈ 62.6 µM) | inactive | 1.2 (≈ 4 µM) | > 20 | 8.7 (≈ 29 µM) | 7.1 (≈ 23.6 µM) | > 20 | 1.3 | > 20 | 8.8 (≈ 29.3 µM) | 10.1 (≈ 33.6 µM) | EC50 [12]: 14.6 µg/mL (≈ 48.6 µM); EC50 [13]: 1.2 µg/mL (≈ 4 µM)
C=C1C(=O)O[C@@H]2[C@@H]1CC(=O)[C@H](C)[C@@](O)(C(=O)CC(C)OC)[C@H]2OC(=O)C(C)CC (stereo partly drawn) | 6.6 (≈ 16.1 µM) | inactive | – | 4.4 (≈ 10.7 µM) | 4 (≈ 9.75 µM) | 0.5 (≈ 1.22 µM) | 3.1 (≈ 7.55 µM) | 5 | 1.2 (≈ 2.92 µM) | – | – | –
C=C[C@@](C)(O)C[C@@H](O)/C=C(\C)CC/C=C(\C)COC(C)=O | 3.5 (≈ 11.8 µM) | inactive | – | > 20 | 10.9 (≈ 36.8 µM) | > 20 | 6.2 (≈ 20.9 µM) | > 20 | 8.7 (≈ 29.4 µM) | 6.3 (≈ 21.3 µM) | 9.5 (≈ 32.1 µM) | –
C=C1C(=O)O[C@@H]2[C@@H]1C[C@@H](O)[C@H](C)[C@@](O)(C(=O)/C=C/C)[C@H]2OC(=O)C(C)CC (stereo partly drawn) | 1 (≈ 2.63 µM) | inactive | – | 0.9 (≈ 2.37 µM) | 0.9 (≈ 2.37 µM) | 0.5 (≈ 1.31 µM) | 1.1 (≈ 2.89 µM) | 1.6 | 0.8 (≈ 2.1 µM) | – | – | Activity [14]: inactive; Activity [15]: inactive; T/C [16]: 113%; Activity [17]: 31.87%; Activity [18]: 1.66%; Activity [19]: 2.63%; Activity [20]: 78.14%; Activity [21]: 51.67%; Activity [22]: inactive; Activity [23]: 1.27%; T/C [24]: 103%; Activity [25]: 1.17%; Activity [26]: inactive; Activity [27]: 49.25%; Activity [28]: 0.77%; Activity [29]: 61.31%
C=C1C(=O)O[C@@H]2[C@@H]1C[C@@H](O)[C@H](C)[C@@](O)(C(=O)/C=C/C)[C@H]2OC(=O)/C(C)=C\C | 0.3 (≈ 0.793 µM) | inactive | 0.2 (≈ 0.529 µM) | 1.1 (≈ 2.91 µM) | 1.2 (≈ 3.17 µM) | 0.16 (≈ 0.423 µM) | 0.5 (≈ 1.32 µM) | 1.3 | 0.6 (≈ 1.59 µM) | 0.2 (≈ 0.529 µM) | 0.3 (≈ 0.793 µM) | EC50 [12]: 0.5 µg/mL (≈ 1.32 µM); EC50 [13]: 0.2 µg/mL (≈ 0.529 µM)
